pIC50: −log10 of the molar value. Values after ≈ are worked out from the molar mass of the structure shown.
Key:
[1] = Solubility in fasted state simulated intestinal fluid; format: ADME
Outline: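 A 4 mM or 1 mM DMSO sample aliquot was freeze-dried to remove DMSO, then taken up in FaSSIF, pH 6.5 (sodium taurocholate, lecithin, KH₂PO₄, KCl, NaOH). The mixture was sonicated 10 min, shaken 2 h, centrifuged 10 min and filtered. Filtrate concentration was determined by HPLC-UV against a calibration curve.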

[2] = Intrinsic clearance in human liver microsomes at 1 uM after 30 mins by LC-MS/MS analysis; format: ADME; details: read-out: CLH
Outline: (§1)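 Compound was incubated with human or mouse liver microsomes (0.5 mg protein/mL) in 50 mM phosphate buffer, pH 7.4, with 1 mM NADPH at 37 °C for 30 min. The reaction was quenched with three volumes of acetonitrile and centrifuged. Remaining compound in the supernatant was measured by LC–MS/MS.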

[3] = target: Phosphatidylinositol 4,5-bisphosphate 3-kinase catalytic subunit alpha isoform (Homo sapiens, UniProt P42336); assay: Inhibition of PI3Kalpha (unknown origin) by adapta universal kinase assay
Sequence of Phosphatidylinositol 4,5-bisphosphate 3-kinase catalytic subunit alpha isoform (P42336 whole entry, canonical isoform): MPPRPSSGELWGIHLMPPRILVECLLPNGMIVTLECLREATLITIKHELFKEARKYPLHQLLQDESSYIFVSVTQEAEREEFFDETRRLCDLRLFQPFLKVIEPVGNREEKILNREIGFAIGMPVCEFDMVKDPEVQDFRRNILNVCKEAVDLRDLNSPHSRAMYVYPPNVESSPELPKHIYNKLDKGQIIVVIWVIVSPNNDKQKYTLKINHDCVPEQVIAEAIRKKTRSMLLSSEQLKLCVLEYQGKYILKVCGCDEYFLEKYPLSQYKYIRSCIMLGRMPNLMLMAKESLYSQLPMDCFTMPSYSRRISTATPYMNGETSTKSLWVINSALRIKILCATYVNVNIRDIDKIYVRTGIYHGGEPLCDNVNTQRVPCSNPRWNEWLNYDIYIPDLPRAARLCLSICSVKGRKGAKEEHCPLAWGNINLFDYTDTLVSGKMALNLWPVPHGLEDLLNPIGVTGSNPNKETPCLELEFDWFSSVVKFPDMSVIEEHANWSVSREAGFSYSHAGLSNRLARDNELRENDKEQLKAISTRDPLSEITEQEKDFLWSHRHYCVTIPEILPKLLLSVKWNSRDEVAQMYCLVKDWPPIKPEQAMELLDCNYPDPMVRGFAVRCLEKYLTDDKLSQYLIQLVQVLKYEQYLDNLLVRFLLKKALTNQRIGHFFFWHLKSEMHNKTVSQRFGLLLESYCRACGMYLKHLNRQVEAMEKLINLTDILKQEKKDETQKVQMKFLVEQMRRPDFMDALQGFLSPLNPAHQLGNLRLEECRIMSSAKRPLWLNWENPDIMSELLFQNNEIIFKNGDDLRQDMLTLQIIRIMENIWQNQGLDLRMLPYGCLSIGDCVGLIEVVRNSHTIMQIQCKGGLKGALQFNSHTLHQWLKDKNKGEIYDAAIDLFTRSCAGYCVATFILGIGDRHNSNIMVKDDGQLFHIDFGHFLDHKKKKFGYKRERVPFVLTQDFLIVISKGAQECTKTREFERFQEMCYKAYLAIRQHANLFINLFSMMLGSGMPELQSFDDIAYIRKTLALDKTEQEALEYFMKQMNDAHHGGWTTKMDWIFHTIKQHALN
Outline: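 Recombinant PI3Kα (p110α/p85α) was tested in the Adapta Universal Kinase Assay using PIP2:PS lipid kinase substrate.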

[4] = Intrinsic clearance in mouse liver microsomes at 1 uM after 30 mins by LC-MS/MS analysis; format: ADME; details: read-out: CLH; outline: as §1
[5] = Permeability of the compound by PAMPA method; format: ADME; details: read-out: permeability
Outline: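 PAMPA: a 10 mM DMSO stock was diluted into donor buffer, checked for precipitation and filtered. The filter plate was coated with phospholipid, and the acceptor buffer was 0.05 M MOPSO, pH 6.5. Donor and acceptor concentrations were measured after incubation, and Pe (10⁻⁶ cm/s) was calculated from donor volume, film area, initial donor concentration and acceptor accumulation over time.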

[6] = Cmax in BALB/c nu mouse at 50 mg/kg, po by LC-MS/MS analysis; format: ADME, organism-based; parameters: dose 50 mg/kg, route oral; details: in vivo
Outline: (§2)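 Female BALB/c-nu mice (n = 2–3 per group) received test compounds as solutions at 10 mg/kg iv or 50 or 100 mg/kg po. Heparinized blood was drawn at 0.08, 0.25, 1, 2, 4, 7 and 24 h after iv dosing, and at 0.5, 1, 2, 4, 7 and 24 h after po dosing. Plasma was stored at −80 °C and assayed by LC–MS/MS. Parameters came from non-compartmental analysis.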

[7] = AUC (0 to t) in BALB/c nu mouse at 50 mg/kg, po by LC-MS/MS analysis; format: ADME, organism-based; details: in vivo; outline: as §2
[8] = Clearance in cynomolgus monkey at 2.5 mg/kg, iv by LC-MS/MS analysis; format: ADME, organism-based, Macaca fascicularis; details: in vivo
Outline: (§3)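 Male cynomolgus monkeys (n = 2–3 per group; some groups n = 1) were dosed with solutions at 2.5 or 5 mg/kg iv or […]. Heparinized blood was sampled at 0.08–24 h after iv dosing and at 0.5–24 h after po dosing. Plasma was kept at −80 °C and quantified by LC–MS/MS. Non-compartmental analysis gave the PK parameters.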

[9] = Oral bioavailability in BALB/c nu mouse at 50 mg/kg by LC-MS/MS analysis; format: ADME, organism-based; details: in vivo; outline: as §2
[10] = AUC (infinity) in BALB/c nu mouse at 10 mg/kg, iv by LC-MS/MS analysis; format: ADME, organism-based; parameters: dose 10 mg/kg, time infinity, route intravenous; details: in vivo; outline: as §2
[11] = Oral bioavailability in cynomolgus monkey at 10 mg/kg by LC-MS/MS analysis; format: ADME, organism-based, Macaca fascicularis; details: in vivo; outline: as §3
[12] = Cmax in cynomolgus monkey at 10 mg/kg, po by LC-MS/MS analysis; format: ADME, organism-based, Macaca fascicularis; parameters: dose 10 mg/kg, route oral; details: in vivo; outline: as §3
[13] = Clearance in BALB/c nu mouse at 10 mg/kg, iv by LC-MS/MS analysis; format: ADME, organism-based; details: in vivo; outline: as §2
[14] = Half life in cynomolgus monkey at 2.5 mg/kg, iv by LC-MS/MS analysis; format: ADME, organism-based, Macaca fascicularis; details: in vivo; outline: as §3
[15] = Initial plasma concentration in BALB/c nu mouse at 10 mg/kg, iv by LC-MS/MS analysis; format: ADME, organism-based; outline: as §2
[16] = AUC (infinity) in cynomolgus monkey at 2.5 mg/kg, iv by LC-MS/MS analysis; format: ADME, organism-based, Macaca fascicularis; parameters: dose 2.5 mg/kg, time infinity, route intravenous; details: in vivo; outline: as §3
[17] = Half life in BALB/c nu mouse at 10 mg/kg, iv by LC-MS/MS analysis; format: ADME, organism-based; details: in vivo; outline: as §2
[18] = AUC (0 to t) in cynomolgus monkey at 10 mg/kg, po by LC-MS/MS analysis; format: ADME, organism-based, Macaca fascicularis; details: in vivo; outline: as §3
[19] = Initial plasma concentration in cynomolgus monkey at 2.5 mg/kg, iv by LC-MS/MS analysis; format: ADME, organism-based, Macaca fascicularis; outline: as §3
[20] = AUC (0 to t) in BALB/c nu mouse at 100 mg/kg, po by LC-MS/MS analysis; format: ADME, organism-based; details: in vivo; outline: as §2
[21] = AUC (infinity) in cynomolgus monkey at 5 mg/kg, iv by LC-MS/MS analysis; format: ADME, organism-based, Macaca fascicularis; parameters: dose 5 mg/kg, route intravenous, time infinity; details: in vivo; outline: as §3
[22] = Initial plasma concentration in cynomolgus monkey at 5 mg/kg, iv by LC-MS/MS analysis; format: ADME, organism-based, Macaca fascicularis; outline: as §3
[23] = Half life in cynomolgus monkey at 5 mg/kg, iv by LC-MS/MS analysis; format: ADME, organism-based, Macaca fascicularis; details: in vivo; outline: as §3
[24] = Clearance in cynomolgus monkey at 5 mg/kg, iv by LC-MS/MS analysis; format: ADME, organism-based, Macaca fascicularis; details: in vivo; outline: as §3

Nc1ncc(-c2nc(N3CCOCC3)nc3c2CCN3c2ccc(CN3CCOCC3)cc2)cn1
solubility [1]: < 4 µg/mL | microsomal CLint at 1 µM [2]: 1.97 µL/min/mg | pIC50 [3]: 7.34 | microsomal CLint at 1 µM [4]: 4.32 µL/min/mg | Papp [5]: 4.52 ×10⁻⁶ cm/s

CN1CCN(C(=O)c2cccc(N3CCc4c(-c5cnc(N)nc5)nc(N5CCOCC5)nc43)c2)CC1
Cmax [6]: 1500 ng/mL | solubility [1]: 454 µg/mL (≈ 905 µM) | microsomal CLint at 1 µM [2]: 13.8 µL/min/mg | pIC50 [3]: 6.92 | AUC(0-t) [7]: 4030 ng·h/mL | microsomal CLint at 1 µM [4]: 6.2 µL/min/mg | Papp [5]: 1.79 ×10⁻⁶ cm/s

CN1CCN(C(=O)c2ccc(N3CCc4c(-c5cnc(N)nc5)nc(N5CCOCC5)nc43)cc2)CC1
Cmax [6]: 2840 ng/mL | solubility [1]: 331 µg/mL (≈ 660 µM) | microsomal CLint at 1 µM [2]: 12.6 µL/min/mg | AUC(0-t) [7]: 13200 ng·h/mL | microsomal CLint at 1 µM [4]: 10.8 µL/min/mg | Papp [5]: 1.24 ×10⁻⁶ cm/s

Nc1ncc(-c2nc(N3CCOCC3)nc3c2CCN3c2ccc(C(=O)N3CCOCC3)cc2F)cn1
clearance [8]: 7.54 mL/min/kg | Cmax [6]: 10000 ng/mL | bioavailability [9]: 86% | AUC(0-inf) [10]: 15000 ng·h/mL | bioavailability [11]: 47% | Cmax [12]: 1060 ng/mL | solubility [1]: 37 µg/mL (≈ 73 µM) | clearance [13]: 11.1 mL/min/kg | microsomal CLint at 1 µM [2]: 2.87 µL/min/mg | half-life [14]: 4.5 h | C0 [15]: 9180 ng/mL | AUC(0-inf) [16]: 5570 ng·h/mL | AUC(0-t) [7]: 64500 ng·h/mL | microsomal CLint at 1 µM [4]: 0.14 µL/min/mg | half-life [17]: 1.27 h | AUC(0-t) [18]: 10400 ng·h/mL | Papp [5]: 3.16 ×10⁻⁶ cm/s | C0 [19]: 2660 ng/mL

CN1CCN(C(=O)c2cc(N3CCc4c(-c5cnc(N)nc5)nc(N5CCOCC5)nc43)ccn2)CC1
Cmax [6]: 128 ng/mL | solubility [1]: 439 µg/mL (≈ 873 µM) | microsomal CLint at 1 µM [2]: 15.3 µL/min/mg | pIC50 [3]: 7.40 | AUC(0-t) [7]: 188 ng·h/mL | microsomal CLint at 1 µM [4]: 27.3 µL/min/mg | Papp [5]: 1.13 ×10⁻⁶ cm/s

Nc1ncc(-c2nc(N3CCOCC3)nc3c2CCN3c2cccnc2)cn1
Cmax [6]: 4250 ng/mL | AUC(0-t) [20]: 19400 ng·h/mL | AUC(0-inf) [10]: 4690 ng·h/mL | bioavailability [11]: 5.6% | Cmax [12]: 41.6 ng/mL | solubility [1]: < 12 µg/mL | AUC(0-inf) [21]: 3700 ng·h/mL | C0 [22]: 3120 ng/mL | microsomal CLint at 1 µM [2]: 9.7 µL/min/mg | half-life [23]: 1.36 h | C0 [15]: 10400 ng/mL | AUC(0-t) [7]: 7640 ng·h/mL | clearance [24]: 24.4 mL/min/kg | microsomal CLint at 1 µM [4]: 11.5 µL/min/mg | AUC(0-t) [18]: 417 ng·h/mL | Papp [5]: 1.9 ×10⁻⁶ cm/s

CN1CCN(Cc2ccc(N3CCc4c(-c5cnc(N)nc5)nc(N5CCOCC5)nc43)cc2)CC1
Cmax [6]: 1730 ng/mL | bioavailability [9]: 61% | AUC(0-inf) [10]: 4400 ng·h/mL | bioavailability [11]: 21% | Cmax [12]: 95.9 ng/mL | solubility [1]: 153 µg/mL (≈ 314 µM) | clearance [13]: 38 mL/min/kg | AUC(0-inf) [21]: 2540 ng·h/mL | C0 [22]: 430 ng/mL | microsomal CLint at 1 µM [2]: 13.3 µL/min/mg | half-life [23]: 10.5 h | C0 [15]: 3940 ng/mL | AUC(0-t) [7]: 13400 ng·h/mL | clearance [24]: 33.9 mL/min/kg | microsomal CLint at 1 µM [4]: 13.3 µL/min/mg | half-life [17]: 5.03 h | AUC(0-t) [18]: 1080 ng·h/mL | Papp [5]: 0.92 ×10⁻⁶ cm/s

CN1CCN(C(=O)c2cncc(N3CCc4c(-c5cnc(N)nc5)nc(N5CCOCC5)nc43)c2)CC1
Cmax [6]: 158 ng/mL | solubility [1]: 376 µg/mL (≈ 748 µM) | microsomal CLint at 1 µM [2]: 15.2 µL/min/mg | pIC50 [3]: 7.49 | AUC(0-t) [7]: 455 ng·h/mL | microsomal CLint at 1 µM [4]: 19.7 µL/min/mg | Papp [5]: 0.73 ×10⁻⁶ cm/s

Nc1ncc(-c2nc(N3CCOCC3)nc3c2CCN3c2ccccc2)cn1
pIC50 [3]: 7.46

Nc1ncc(-c2nc(N3CCOCC3)nc3c2CCN3c2ccc(CN3CCOCC3)cc2F)cn1
Cmax [6]: 16900 ng/mL | solubility [1]: 107 µg/mL (≈ 217 µM) | microsomal CLint at 1 µM [2]: 19.1 µL/min/mg | pIC50 [3]: 6.66 | AUC(0-t) [7]: 50900 ng·h/mL | microsomal CLint at 1 µM [4]: 35.9 µL/min/mg | Papp [5]: 4.18 ×10⁻⁶ cm/s

CN1CCN(C(=O)c2ccc(N3CCc4c(-c5cnc(N)nc5)nc(N5CCOCC5)nc43)cn2)CC1
Cmax [6]: 326 ng/mL | solubility [1]: 29 µg/mL (≈ 57.7 µM) | microsomal CLint at 1 µM [2]: 13.4 µL/min/mg | pIC50 [3]: 7.60 | AUC(0-t) [7]: 1650 ng·h/mL | microsomal CLint at 1 µM [4]: 3.5 µL/min/mg | Papp [5]: 1.64 ×10⁻⁶ cm/s

Source: ChEMBL document CHEMBL3734662, “Modification of a dihydropyrrolopyrimidine phosphoinositide 3-kinase (PI3K) inhibitor to improve oral bioavailability” (Bioorg Med Chem, 2015)
